In ChEMBL document CHEMBL4270638, “Sulfonyl-containing phenyl-pyrrolyl pentane analogues: Novel non-secosteroidal vitamin D receptor modulators with favorable physicochemical properties, pharmacokinetic properties and anti-tumor activity” (Eur J Med Chem, 2018):
≈ marks a conversion by molar mass, not a printed value. Calls of active or inactive are those of the source. No cut-off for these calls is given here.

Columns and labels:
MCF7 [1] = test: Cell cycle arrest in human MCF7 cells expressing scrambled siRNA assessed as accumulation at G0/G1 phase at 1 uM after 24 hrs by propidium iodide staining based flow cytometry (reference value: 49.28%); assay type: functional
MCF7 [2] = test: Cell cycle arrest in human MCF7 cells expressing scrambled siRNA assessed as accumulation at G2/M phase at 1 uM after 24 hrs by propidium iodide staining based flow cytometry (reference value: 19.6%); assay type: functional
MCF7 [3] = test: Cell cycle arrest in human MCF7 cells expressing scrambled siRNA assessed as accumulation at S phase at 1 uM after 24 hrs by propidium iodide staining based flow cytometry (reference value: 29.79%); assay type: functional
MCF7 [4] = test: Cell cycle arrest in human MCF7 cells expressing VDR siRNA assessed as accumulation at G0/G1 phase at 1 uM after 24 hrs by propidium iodide staining based flow cytometry (reference value: 49.17%); assay type: functional
MCF7 [5] = test: Cell cycle arrest in human MCF7 cells expressing VDR siRNA assessed as accumulation at G2/M phase at 1 uM after 24 hrs by propidium iodide staining based flow cytometry (reference value: 17.57%); assay type: functional
MCF7 [6] = test: Cell cycle arrest in human MCF7 cells expressing VDR siRNA assessed as accumulation at S phase at 1 uM after 24 hrs by propidium iodide staining based flow cytometry (reference value: 32%); assay type: functional
MCF7 [7] = test: Induction of apoptosis in human MCF7 cells expressing scrambled siRNA assessed as live cells at 1 uM after 24 hrs by Annexin-V-FITC/propidium iodide staining based flow cytometry (reference value: 97.93%); assay type: functional
MCF7 [8] = test: Induction of apoptosis in human MCF7 cells expressing scrambled siRNA assessed as early apoptotic cells at 1 uM after 24 hrs by Annexin-V-FITC/propidium iodide staining based flow cytometry (reference value: 0.93%); assay type: functional
MCF7 [9] = test: Induction of apoptosis in human MCF7 cells expressing scrambled siRNA assessed as late apoptotic cells at 1 uM after 24 hrs by Annexin-V-FITC/propidium iodide staining based flow cytometry (reference value: 0.98%); assay type: functional
MCF7 [10] = test: Induction of apoptosis in human MCF7 cells expressing scrambled siRNA assessed as necrotic cells at 1 uM after 24 hrs by Annexin-V-FITC/propidium iodide staining based flow cytometry (reference value: 0.16%); assay type: functional
MCF7 [11] = test: Induction of apoptosis in human MCF7 cells expressing VDR siRNA assessed as live cells at 1 uM after 24 hrs by Annexin-V-FITC/propidium iodide staining based flow cytometry (reference value: 98.35%); assay type: functional
MCF7 [12] = test: Induction of apoptosis in human MCF7 cells expressing VDR siRNA assessed as early apoptotic cells at 1 uM after 24 hrs by Annexin-V-FITC/propidium iodide staining based flow cytometry (reference value: 0.49%); assay type: functional
MCF7 [13] = test: Induction of apoptosis in human MCF7 cells expressing VDR siRNA assessed as late apoptotic cells at 1 uM after 24 hrs by Annexin-V-FITC/propidium iodide staining based flow cytometry (reference value: 1.01%); assay type: functional
MCF7 [14] = test: Induction of apoptosis in human MCF7 cells expressing VDR siRNA assessed as necrotic cells at 1 uM after 24 hrs by Annexin-V-FITC/propidium iodide staining based flow cytometry (reference value: 0.15%); assay type: functional
MCF7 [15] = test: Antitumor activity against human MCF7 cells xenografted in Balb/c nude mouse assessed as increase in p21 expression at […], ip administered three times a week for three weeks starting from day 7 after tumor cell inoculation by immunohistochemical analysis; assay type: functional, organism-based
In short: (§1)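 Orthotopic MCF-7 fat-pad xenografts in nude mice, as above. Dosing ip three times weekly for three weeks. Tumours fixed 24 h in 4% neutral buffered paraformaldehyde, paraffin-embedded and cut at 5 µm. Sections dewaxed with antigen retrieval, peroxidase quenched with 3% H2O2 for 10 min, then immunostained for p21, p27 and Bax.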

MCF7 [16] = test: Antitumor activity against human MCF7 cells xenografted in Balb/c nude mouse assessed as increase in p27 expression at […], ip administered three times a week for three weeks starting from day 7 after tumor cell inoculation by immunohistochemical analysis; assay type: functional, organism-based; in short: as §1
MCF7 [17] = test: Antitumor activity against human MCF7 cells xenografted in Balb/c nude mouse assessed as increase in Bax expression at […], ip administered three times a week for three weeks starting from day 7 after tumor cell inoculation by immunohistochemical analysis; assay type: functional, organism-based; in short: as §1
Mus musculus [18] = test: Hypercalcemic effect in Balb/c nude mouse xenografted with human MCF7 cells assessed as effect on serum calcium level at 0.5 ug/kg, ip administered three times a week for three weeks starting from day 7 after tumor cell inoculation measured on day 27 (reference value: 0.6 umol/ml); settings: in vivo
Mus musculus [19] = test: Hypercalcemic effect in Balb/c nude mouse xenografted with human MCF7 cells assessed as effect on serum calcium level at 0.5 ug/kg, ip administered three times a week for three weeks starting from day 7 after tumor cell inoculation measured on day 17 during compound dosing (reference value: 0.6 umol/ml); settings: in vivo
BXPC-3 = test: Antiproliferative activity against human BxPC3 cells after 24 hrs by MTT assay; assay type: functional, cell-based; settings: BXPC-3, 24 h
MCF7 [20] = test: Antiproliferative activity against human MCF7 cells after 24 hrs by MTT assay; assay type: functional, cell-based; settings: MCF7, 24 h
PC-3 = test: Antiproliferative activity against human PC3 cells after 24 hrs by MTT assay; assay type: functional, cell-based; settings: PC-3, 24 h
[21] = Solubility of the compound in water at pH 7.4 by HPLC method; assay type: physicochemical
In short: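 Aqueous solubility measured at pH 7.4, with samples quantified by HPLC.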

[22] = Half life in rat liver microsomes in presence of NADPH by HPLC method; assay type: ADME, microsome
In short: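 Compounds incubated with rat liver microsomes plus NADPH. Remaining compound quantified by HPLC at 0, 5, 10, 20, 30, 45, 60 and 90 min, and half-life calculated.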

Vitamin D3 receptor = target: T1, Vitamin D3 receptor (Homo sapiens, UniProt P11473); test: Displacement of fluormone VDR red from human full-length VDR after 4 hrs by fluorescence polarization assay
T1 sequence (P11473 whole entry): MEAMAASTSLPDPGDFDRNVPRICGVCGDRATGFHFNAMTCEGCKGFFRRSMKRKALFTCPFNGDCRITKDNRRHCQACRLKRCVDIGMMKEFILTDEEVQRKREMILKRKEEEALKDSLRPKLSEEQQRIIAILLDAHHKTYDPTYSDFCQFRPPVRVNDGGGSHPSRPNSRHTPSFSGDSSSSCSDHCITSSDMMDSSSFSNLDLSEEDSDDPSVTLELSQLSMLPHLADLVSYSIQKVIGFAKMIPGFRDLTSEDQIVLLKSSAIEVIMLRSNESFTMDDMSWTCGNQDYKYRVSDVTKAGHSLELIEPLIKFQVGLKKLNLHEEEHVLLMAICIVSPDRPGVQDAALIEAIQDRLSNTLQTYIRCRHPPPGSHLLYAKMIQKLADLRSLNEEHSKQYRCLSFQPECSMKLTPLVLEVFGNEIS

[23] = target: T2, Retinoic acid receptor RXR-alpha/Vitamin D3 receptor (Homo sapiens, UniProt P11473+P19793); test: Transactivation of recombinant human VDR/RXRalpha expressed in HEK293 cells after 24 hrs by Dual-luciferase reporter gene assay; assay type: cell-based
T2 sequence (P11473 whole entry): T1 sequence (P11473 whole entry)
T2 sequence (P19793 whole entry): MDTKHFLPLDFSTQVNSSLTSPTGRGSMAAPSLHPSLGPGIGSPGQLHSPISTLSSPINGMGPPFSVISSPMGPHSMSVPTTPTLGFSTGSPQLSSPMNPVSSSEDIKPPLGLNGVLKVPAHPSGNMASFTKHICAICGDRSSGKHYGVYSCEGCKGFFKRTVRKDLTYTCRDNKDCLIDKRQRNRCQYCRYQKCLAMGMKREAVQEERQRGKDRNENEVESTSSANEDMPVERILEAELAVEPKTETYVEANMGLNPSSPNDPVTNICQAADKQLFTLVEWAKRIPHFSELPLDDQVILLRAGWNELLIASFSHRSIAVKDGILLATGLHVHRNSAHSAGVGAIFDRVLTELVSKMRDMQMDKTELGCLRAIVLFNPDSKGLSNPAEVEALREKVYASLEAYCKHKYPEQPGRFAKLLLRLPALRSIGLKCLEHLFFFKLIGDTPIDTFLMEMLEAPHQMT

MCF7 [24] = test: Antiproliferative activity against human MCF7 cells expressing VDR siRNA assessed as reduction in BrdU incorporation after 16 hrs by ELISA; assay type: functional, cell-based; settings: MCF7, 16 h
[25] = AUC in Sprague-Dawley rat at 5 mg/kg, iv by HPLC method; assay type: ADME, organism-based; settings: in vivo
In short: (§2)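 Male Sprague-Dawley rats, 180–220 g, n = 3 per group. Dosed iv at 5 mg/kg or ip at 20 mg/kg in ethanol/EL/saline (1:1:18). Plasma sampled at 0, 0.083, 0.167, 0.25, 0.5, 1, 2, 4, 8, 12 and 24 h and centrifuged 12000 rpm for 10 min. Plasma drug measured by HPLC; parameters by PK modelling; mean ± SD.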

[26] = Half life in Sprague-Dawley rat at 5 mg/kg, iv by HPLC method; assay type: ADME, organism-based; settings: in vivo; in short: as §2
[27] = Mean residence time in Sprague-Dawley rat at 5 mg/kg, iv by HPLC method; assay type: ADME, organism-based; settings: in vivo; in short: as §2
[28] = Clearance in Sprague-Dawley rat at 5 mg/kg, iv by HPLC method; assay type: ADME, organism-based; settings: in vivo; in short: as §2
[29] = AUC in Sprague-Dawley rat at 20 mg/kg, ip by HPLC method; assay type: ADME, organism-based; settings: in vivo; in short: as §2
[30] = Half life in Sprague-Dawley rat at 20 mg/kg, ip by HPLC method; assay type: ADME, organism-based; settings: in vivo; in short: as §2
[31] = Mean residence time in Sprague-Dawley rat at 20 mg/kg, ip by HPLC method; assay type: ADME, organism-based; settings: in vivo; in short: as §2
[32] = Clearance in Sprague-Dawley rat at 20 mg/kg, ip by HPLC method; assay type: ADME, organism-based; settings: in vivo; in short: as §2
[33] = Bioavailability in Sprague-Dawley rat at 20 mg/kg, ip by HPLC method; assay type: ADME, organism-based; settings: in vivo; in short: as §2
MCF7 [34] = test: Antitumor activity against human MCF7 cells xenografted in Balb/c nude mouse assessed as reduction in tumor growth at 10 mg/kg, ip administered three times a week for three weeks starting from day 7 after tumor cell inoculation; assay type: functional, organism-based
In short: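 […] BALB/c-nu mice, 10 weeks old. 1×10^7 MCF-7 cells injected into the left fourth mammary fat pad; dosing began at about 50 mm3 tumour volume (day 7), n = 5 per group. Dosed ip at 10 mg/kg in ethanol/EL/saline 1:1:18, three times weekly for three weeks. Tumour volume by calipers = length × width² × 0.5; tumour weight and body weight recorded.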

SMILES | Activity (MCF7 [1]) [%] | Activity (MCF7 [2]) [%] | Activity (MCF7 [3]) [%] | Activity (MCF7 [4]) [%] | Activity (MCF7 [5]) [%] | Activity (MCF7 [6]) [%] | Activity (MCF7 [7]) [%] | Activity (MCF7 [8]) [%] | Activity (MCF7 [9]) [%] | Activity (MCF7 [10]) [%] | Activity (MCF7 [11]) [%] | Activity (MCF7 [12]) [%] | Activity (MCF7 [13]) [%] | Activity (MCF7 [14]) [%] | IC50 (BXPC-3) [µM] | IC50 (MCF7 [20]) [µM] | IC50 (PC-3) [µM] | solubility [21] [µg/mL] | half-life [22] [h] | also measured
C=C1/C(=C\C=C2/CCC[C@]3(C)[C@@H]([C@H](C)CCCC(C)(C)O)CC[C@@H]23)C[C@@H](O)C[C@@H]1O [CALCITRIOL] | 55.16 | 13.4 | 30.32 | 51.38 | 17.15 | 30.33 | 95 | 1.29 | 3.38 | 0.33 | 97.25 | 0.84 | 1.49 | 0.42 |  |  |  |  |  | Activity (MCF7 [15]): Active; Activity (MCF7 [16]): Active; Activity (MCF7 [17]): Active; Activity (Mus musculus [18]): 0.61 µmol/mL; Activity (Mus musculus [19]): 0.6 µmol/mL
CCN(CC)CCNC(=O)c1cc(C(CC)(CC)c2ccc(OCSC)c(C)c2)cn1CC | 55.62 | 12.37 | 30.52 | 51.44 | 16.92 | 30.37 | 95.2 | 1.17 | 3.24 | 0.39 | 96.68 | 0.91 | 1.91 | 0.5 | 4.11 | 4.64 | 9.54 | 198 (≈ 418 µM) | 0.802 | 
CCn1c(C(=O)N[C@@H](C)CO)ccc1C(CC)(CC)c1ccc(OCC(O)C(C)(C)C)c(C)c1 (stereo not given in full) | 55.43 | 11.69 | 31.41 | 51.05 | 18.59 | 29.44 | 95.55 | 1.31 | 2.88 | 0.26 | 96.87 | 0.99 | 1.79 | 0.35 | 15.8 | 18.2 | 8.5 | 1.7 (≈ 3.6 µM) | 0.429 | IC50 (Vitamin D3 receptor): 0.115 µM; EC50 [23]: 0.00681 µM; IC50 (MCF7 [24]): > 50 µM; AUC [25]: 4650 ng·h/mL; half-life [26]: 2.89 h; MRT [27]: 5.54 h; clearance [28]: 18 mL/min; AUC [29]: 6040 ng·h/mL; half-life [30]: 3.47 h; MRT [31]: 5.5 h; CL/F [32]: 55.2 mL/min; bioavailability [33]: 32.5%; Activity (MCF7 [34]): Active
